The nature of data set [1]: Drug uptake in cytoplasm of human PC3 cells at 10 uM measured immediately by confocal fluorescence microscopic method. The format is ADME.
The nature of data set [2]: Drug uptake in nucleus of human PC3 cells at 10 uM measured immediately by confocal fluorescence microscopic method. The format is ADME, cell-based.
Data set [3] can be described thus: Drug uptake in golgi apparatus of human PC3 cells co-expressing RFP at 10 uM by confocal microscopic analysis. The format is ADME. The essentials: (§1)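 Cells were transduced with BacMam baculovirus (50 particles/cell) for 16–24 h to express organelle-targeted RFP (Golgi, lysosomes, early/late endosomes, mitochondria, ER). After two phenol red-free DMEM rinses, 10 μM NBD-labelled compound was added, and red and green signals were imaged immediately by confocal microscopy.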

The nature of data set [4]: Drug uptake in lysosomes of human PC3 cells co-expressing RFP at 10 uM by confocal microscopic analysis. The format is ADME, Lysosome. The essentials: as §1
The nature of data set [5]: Drug uptake in early endosome of human PC3 cells co-expressing RFP at 10 uM by confocal microscopic analysis. The format is ADME. The essentials:
as §1

The nature of data set [6]: Drug uptake in late endosome of human PC3 cells co-expressing RFP at 10 uM by confocal microscopic analysis. It is filed as ADME. The essentials:
as §1

Data set [7] in a line: Drug uptake in mitochondria of human PC3 cells co-expressing RFP at 10 uM by confocal microscopic analysis. The format is ADME. The essentials: as §1
The nature of data set [8]: Drug uptake in endoplasmic reticulum of human PC3 cells co-expressing RFP at 10 uM by confocal microscopic analysis. The format is ADME. The essentials:
as §1

Data set [9] is described as follows: Drug uptake in nucleus of human PC3 cells co-expressing RFP at 10 uM by confocal microscopic analysis. It is filed as ADME, cell-based. The essentials:
as §1

Data set [10] can be described thus: (§2) Drug uptake in nucleus of human PC3/TJ191 cells co-expressing RFP at 10 uM by confocal microscopic analysis. The format is ADME.
Data set [11] can be described thus: Drug uptake in nuclear membrane of human PC3 cells co-expressing RFP at 10 uM by confocal microscopic analysis. The format is ADME, cell membranes. The essentials:
as §1

Data set [12] is described as follows: Drug uptake in golgi apparatus of human PC3/TJ191 cells co-expressing RFP at 10 uM by confocal microscopic analysis. The format is ADME.
The nature of data set [13]: Drug uptake in lysosomes of human PC3/TJ191 cells co-expressing RFP at 10 uM by confocal microscopic analysis. It is filed as ADME, Lysosome.
Data set [14] can be described thus: Drug uptake in early endosome of human PC3/TJ191 cells co-expressing RFP at 10 uM by confocal microscopic analysis. The format is ADME.
Data set [15] in a line: Drug uptake in late endosome of human PC3/TJ191 cells co-expressing RFP at 10 uM by confocal microscopic analysis. The format is ADME.
Data set [16] is described as follows: Drug uptake in mitochondria of human PC3/TJ191 cells co-expressing RFP at 10 uM by confocal microscopic analysis. It is filed as ADME.
Data set [17] in a line: Drug uptake in endoplasmic reticulum of human PC3/TJ191 cells co-expressing RFP at 10 uM by confocal microscopic analysis. The format is ADME.
A short description of data set [18]: as §2. The format is ADME. The source holds these as a separate data set.
Data set [19] in a line: Drug uptake in nuclear membrane of human PC3/TJ191 cells co-expressing RFP at 10 uM by confocal microscopic analysis. The format is ADME, cell membranes.
A further data set deals with MOLT-4. Description: Cytotoxicity against human MOLT4 cells after 72 to 96 hrs by coulter counter method. It is filed as functional, cell-based.
In a further data set the test system is Raji. Description: Cytotoxicity against human Raji cells after 72 to 96 hrs by coulter counter method. It is filed as functional, cell-based.
The test system of another data set is PC-3. As to the kind of experiment: Cytotoxicity against human PC3 cells after 72 to 96 hrs by coulter counter method.
In another data set the test system is Huh-7. Description: Cytotoxicity against human HuH7 cells after 72 to 96 hrs by coulter counter method. It is filed as functional, cell-based.
Another data set deals with CAKI-1. As to the kind of experiment: Cytotoxicity against human Caki1 cells after 72 to 96 hrs by coulter counter method. The format is functional, cell-based.
Data set [20] can be described thus: Selectivity ratio of IC50 for human Raji cells to IC50 for human CEM cells. It is filed as functional.
Data set [21] relates to HeLa. As to the kind of experiment: Selectivity ratio of IC50 for human HeLa cells to IC50 for human PC3 cells. It is filed as functional.
Data set [22] is described as follows: Drug uptake in cytoplasm of human CEM cells at 10 uM measured immediately by confocal fluorescence microscopic method. It is filed as ADME.
A short description of data set [23]: Drug uptake in cytoplasm of human HeLa cells at 10 uM measured immediately by confocal fluorescence microscopic method. The format is ADME, cell-based.
A short description of data set [24]: Drug uptake in nucleus of human CEM cells at 10 uM measured immediately by confocal fluorescence microscopic method. It is filed as ADME, cell-based.
Data set [25] can be described thus: Drug uptake in nucleus of human HeLa cells at 10 uM measured immediately by confocal fluorescence microscopic method. The format is ADME, cell-based.
Data set [26] is described as follows: Drug uptake in nucleus of human CEM cells at 10 uM measured after incubation by confocal fluorescence microscopic method. The format is ADME, cell-based.
A short description of data set [27]: Drug uptake in nucleus of human PC3 cells at 10 uM measured after incubation by confocal fluorescence microscopic method. It is filed as ADME, cell-based.
A short description of data set [28]: Drug uptake in nucleus of human HeLa cells at 10 uM measured after incubation by confocal fluorescence microscopic method. The format is ADME, cell-based.
The subject of the next data set is CCRF-CEM. Description: Cytotoxicity against human CEM cells after 72 to 96 hrs by coulter counter method.
In data set [29] the test system is HeLa. As to the kind of experiment: Cytotoxicity against human HeLa cells after 72 to 96 hrs by coulter counter method. The format is functional, cell-based.

pIC50: −log10 of the molar value.

Take `COC(=O)c1cc(CCCCCCCNc2ccc([N+](=O)[O-])c3nonc23)sc1N`: the Drug uptake result in data set [1] is on record as “Active”; in [2] it was “Not Active”; in data set [3], “Not Active”; in data set [4] it was “Not Active”; in [5] it was “Not Active”; in [6] it was “Not Active”. Also, the Drug uptake result is “Active” in [7]; “Active” in [8]; “Active” in data set [9]; “Active” in [10]; “Active” in data set [11]; “Not Active” in data set [12]. The Drug uptake result was “Not Active” in [13]; “Not Active” in data set [14]; “Not Active” in [15]; “Not Active” in data set [16]; “Active” in [17]; “Active” in [18]. The Drug uptake result in [19] is “Active”.
For orientation: pIC50 means −log10 of the IC50, conventionally taken in molar units. Low readings indicate a large IC50, high ones a small IC50. With `CCc1cc(C(=O)OC)c(N)s1`, the pIC50 in the data set on MOLT-4 was 4.54; in the data set on Raji it was < 3.60; with PC-3, 4.57; in the data set on Huh-7, 4.08; in the data set with CAKI-1, 4.04. The “Ratio IC50” value in data set [20] is >1.4; in the data set with HeLa [21], 6.7.
For `COC(=O)c1cc(CCCCCCCNS(=O)(=O)c2cccc3c(N(C)C)cccc23)sc1N`, the Drug uptake result in data set [22] was “Active”; in [1], “Active”; in data set [23] it was “Active”; in data set [24], “Not Active”; in data set [2], “Not Active”; in data set [25], “Not Active”. The Drug uptake result in data set [26], in data set [27] and in [28] was “Not Active” in each case.
In the case of `CCCc1cc(C(=O)OC)c(N)s1`, the pIC50 is 5.16 in the data set on CCRF-CEM; 5.68 with MOLT-4; 3.98 in the data set on Raji; 5.47 in the data set on PC-3; 5.60 in the data set on Huh-7; 5.27 in the data set on CAKI-1. The pIC50 with HeLa [29] is 4.21. Further, the “Ratio IC50” value in [20] is reported as 16; in the data set with HeLa [21], 18.
